Screening results as filed in PubChem BioAssay.
CCR6 antag – antagonists of human CCR6 receptor; CHO-K1 CCR6 PathHunter beta-arrestin, luminescence, CCL20-stimulated; inhibition, % at 20 µM; AID 493098; actives 0.49% (n = 340,000); P51684;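 active = compounds whose inhibition of the agonist-driven luminescence signal at 20 µM reaches about 50%, limit read from the data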;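 also: cells stimulated with CCL20 at 14 nM final; plate controls were DMSO with CCL20 for no effect and DMSO without agonist for full effect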
Target sequence (P51684 whole entry, looked up): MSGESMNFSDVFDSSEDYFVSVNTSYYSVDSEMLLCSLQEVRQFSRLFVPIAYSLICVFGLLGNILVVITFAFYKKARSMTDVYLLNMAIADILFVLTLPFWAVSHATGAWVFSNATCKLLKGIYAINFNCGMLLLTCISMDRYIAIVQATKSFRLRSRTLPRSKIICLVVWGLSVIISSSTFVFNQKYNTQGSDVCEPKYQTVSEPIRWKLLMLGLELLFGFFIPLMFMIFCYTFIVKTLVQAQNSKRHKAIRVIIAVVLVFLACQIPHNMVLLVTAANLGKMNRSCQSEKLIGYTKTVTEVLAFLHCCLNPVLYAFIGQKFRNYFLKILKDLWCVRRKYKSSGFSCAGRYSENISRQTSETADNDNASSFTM
CXCR6 inh – blocks human CXCR6 beta-arrestin recruitment; O00574; CHO-K1 PathHunter CXCR6 beta-arrestin, luminescence; inhibition, % at 20 µM; actives 0.36% (n = 360,000); AID 602244; in the data active = inhibition above about 34%, passing the limit was not always enough;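 also: antagonist mode with CXCL16 agonist at 10 nM final; 0% = 10 nM CXCL16 with DMSO and 100% = unstimulated wells without agonist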
APJ agonist – agonists of human APJ apelin receptor. P35414. CHO-K1 APJ PathHunter beta-arrestin, luminescence; 0% DMSO wells, 100% apelin. activation, % at 20 µM. actives 0.11% (n = 330,000);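 active = activation more than six SD over the plate average, tested at 20 µM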;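 also: 0% = DMSO alone and 100% = apelin-13 at 10 nM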
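Material: engineered CHO-K1 APJ arrestin reporter cells; amount: 1000 CHO-K1 reporter cells seeded per well; incubation: compound stimulation 90 min at 25 °C, detection 60 min; signal: luminescent beta-gal fragment complementation, chemiluminescent substrate; read-out basis: APJ agonist activity; controls: DMSO-only wells as negative, 10 nM Apelin-13 as positive control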
EBI2 antag – EBI2 (human) antagonism; EBI2 beta-arrestin recruitment, luminescence, 7a,25-OHC stimulated; inhibition, % at 5 µM; actives 0.81% (n = 360,000); in the data active = inhibition above about 38%;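 also: enzyme fragment complementation signal reports receptor beta-arrestin coupling in cells; 0% = agonist plus DMSO wells and 100% = wells without agonist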
APJ antag – APJ receptor antagonism. AID 2521. actives 0.32% (n = 330,000). P35414. CHO-K1 APJ beta-arrestin complementation, luminescence. inhibition, % at 20 µM;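 active = inhibition above about 40% at 20 µM, limit read from the data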;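 also: cells challenged with 10 nM apelin-13 agonist together with compound; plate controls were apelin-13 plus DMSO wells for no effect and DMSO wells lacking apelin-13 for full effect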
APJ antag conf – APJ receptor antagonism confirmation. shares compounds with APJ antag. APJ beta-arrestin recruitment, luminescence, antagonist mode. inhibition, % at 20 µM. actives 66% (n = 950). AID 2766; in the data active = inhibition above about 50%
* marks the source's active call; other numbers are inactive results; . = no result shown. Compounds with a hit are over-represented: about 1.5% of the library has one in this group of screens.

SMILES	CCR6 antag	CXCR6 inh	APJ agonist	EBI2 antag	APJ antag	APJ antag conf
Cc1[nH]n(C(N)=S)c(=O)c1N=Nc1ccc(S(=O)(=O)N2CCCC2)cc1	46.8	28.4	-13.4	4.2	57.2*	80.1*
Cc1ccc(C(=O)CNc2cccc(Cl)c2)cc1	47.1	19.5	-9.4	14.5	65.9*	77.1*
CC1=NN(C(N)=S)C(=O)C1N=Nc1ccc([N+](=O)[O-])cc1 (stereo unspecified)	74.9*	45.9*	-10.0	6.6	50.3*	81.1*
Cc1nn(-c2nc3ccccc3[nH]2)c(N)c1-c1ccc(Cl)cc1	43.1	34.5	-6.3	27.3	46.3*	-0.2
CC(C)c1nnc(NC(=O)c2nc(S(=O)(=O)Cc3ccccc3F)ncc2Cl)s1	-5.3	.	-0.5	.	-3.7	.
O=C(C(=Cc1ccc(F)cc1)c1ccccc1)c1ccc(O)cc1	12.5	0.3	.	-3.1	.	.
c1ccc(-c2nc(N3CCCCCC3)c3ccccc3n2)nc1	40.2	13.2	-7.8	-4.1	49.0*	62.1*
Cc1cccc2c1N(CCCOc1ccccc1)C(=O)C2=O	38.8	-0.5	-4.9	11.5	44.4*	75.7*
Cc1c(-c2ccccc2)c(-c2ccc(OCCN(C)C)cc2)n2ccccc12	7.8	-13.8	.	3.4	.	.
CCOc1cc2[nH]c(=O)n(CCCCC(=O)N3CCCCCC3)c(=O)c2cc1OCC	11.4	-1.8	2.6	0.7	44.1*	1.3
O=C(NC1=C(Nc2ccc(Cl)cc2)C(=O)c2ccccc2C1=O)c1ccccc1	5.8	0.5	3.3	-13.9	-55.4	.
O=C(NCc1ccccc1Cl)[C@H]1CCCN1C(=O)[C@H]1CCCN1C(=O)c1ccc(Cl)cc1	.	-4.7	.	-5.1	.	.
CCC(=O)Nc1ccc(S(=O)(=O)N2CCCCC2)cc1OC	-10.4	11.4	-3.7	0.8	41.2*	-33.9
C[C@H](O)C#Cc1ccc2c(c1)O[C@@H](CN(C)Cc1ccc(-c3ccccc3)cc1)[C@H](C)CN([C@@H](C)CO)S2(=O)=O	.	2.1	.	27.0	.	.
CCN(CC)c1ccc(C(=O)NC(=S)Nc2cc(S(=O)(=O)N3CCOCC3)ccc2-n2cncn2)cc1	34.5	9.0	-7.0	9.5	41.1*	81.5*
CCOC(=O)c1c(-c2ccc(-c3ccccc3)cc2)csc1NC(=O)CNCCN(C)C	78.3*	32.1	-6.0	-7.0	42.9*	95.7*
O=C(CCN1C(=O)c2cccc3cccc(c23)C1=O)N1CCOCC1	5.3	2.9	0.3	-1.3	-6.9	.
COc1ccccc1/C=C\C(=O)NCC(=O)N/N=C/c1cccc(OC)c1O	6.0	3.5	2.0	-1.6	1.5	.
COc1ccc(NC(=O)/C(Cl)=C(/Cl)S(=O)Cc2ccccc2Cl)cn1 (stereo unspecified)	96.0*	.	-6.2	.	78.6*	104.0*
O=C1c2cccc3c(Nc4ccccc4Cl)c([N+](=O)[O-])cc(c23)C(=O)N1CCO	65.0*	40.2*	-7.2	12.6	53.4*	84.2*
COc1cc(/C=C2\SC(=S)N(Nc3ccccc3)C2=O)ccc1O	74.2*	51.4*	-7.3	14.7	56.0*	96.8*
COC(=O)c1[nH]c(=O)c2ccccc2c1O	67.8*	0.4	-17.1	10.3	42.8*	-12.5
CCn1cc(S(=O)(=O)Nc2cccnc2)cn1	-3.4	-1.0	5.5	-4.8	44.5*	22.0
Cc1ccc(N=Nc2c(C)[nH]n(C(N)=S)c2=O)cc1	25.9	20.6	-0.5	16.4	6.0	.
O=[N+]([O-])c1c(NCCCO)cc(Sc2nc3ccccc3s2)c2nonc12	114.7*	96.8*	-6.8	49.1*	75.6*	117.4*
SMILES	CCR6 antag	CXCR6 inh	APJ agonist	EBI2 antag	APJ antag	APJ antag conf
CCOc1ccc(OCC(=O)Nc2ccc(OC)cc2)cc1	6.3	-7.2	1.5	-7.1	11.3	.
Cc1cc(C(=O)OCC(=O)c2ccc(Cl)c([N+](=O)[O-])c2)c2cccc(C)c2n1	44.5	26.2	-5.2	3.2	10.7	.
CSCCC(C(=O)NCc1ccccc1)n1c(C2CCN(C(C)=O)CC2)nc2ccccc21 (stereo unspecified)	.	.	.	-6.2	.	.
O=C(OCC(=O)c1ccc(Cl)cc1Cl)c1ccc2c(c1)C(=O)N(c1cccc3ncccc13)C2=O	44.1	8.5	-9.0	35.8	55.5*	72.8*
CCOC(=O)CNC(=O)CN1CCC(c2nc3ccccc3[nH]2)CC1	-6.6	1.9	-3.6	2.4	15.6	.
Oc1ccc(-n2cnnn2)cc1	7.8	-3.1	0.0	-4.3	17.3	.
Cc1ccc(N=C2C(=O)Nc3ccccc32)cc1	56.5*	33.6	-10.3	11.1	40.5*	77.5*
CCOc1ccc(C(=O)NC(=S)Nc2cccnc2)cc1[N+](=O)[O-]	33.8	17.2	-5.1	-10.0	43.1*	43.2
CC(=O)c1cccc(Nc2nc(-c3cccc([N+](=O)[O-])c3)cs2)c1	5.9	1.5	-18.0	26.8	51.8*	-20.8
CCC[C@H]1NC(=O)[C@H](C)N(C)C(=O)C(C)(C)C(=O)C(C)NC(=O)[C@H](Cc2ccc(OC)cc2)N(C)C(=O)[C@H](C(C)C)N(C)C(=O)CNC(=O)[C@H](CC(C)C)N(C)C(=O)CNC(=O)[C@H]([C@@H](C)CC)OC(=O)[C@H]1C (stereo partly specified)	20.8	.	-2.4	.	19.2	.
Nc1nc(Cl)nc2ncn(Cc3ccccc3)c12	1.7	-3.2	-1.6	-8.1	-21.0	.
COC(=O)c1[nH]c2cc(C)ccc2c1NC(=O)CN1CCOCC1	9.0	-0.1	1.5	-5.3	12.9	.
CSc1ccc(/C=C(\C#N)C(=O)NC2CCCCC2C)cc1 (stereo unspecified)	32.1	11.4	-0.5	32.2	6.1	.
Cc1cc(Br)c(Cl)cc1NC(=O)CN1C(=O)C2C3CC(c4ccccc4)C(C3)C2C1=O (stereo unspecified)	-10.2	-12.0	-1.7	2.9	55.2*	-20.4
Brc1ccc(N=Nc2ccc3ccccc3n2)cc1	31.2	15.5	-13.5	43.1	49.0*	53.6*
CN1C(=O)/C(=C\c2cc(N=Nc3ccccc3)ccc2O)SC1=S	54.6*	51.6*	-12.8	7.2	67.6*	109.5*
O=C(/C=C/c1cccc(Br)c1)N1CCN(c2cccc(C(F)(F)F)c2)CC1	22.2	4.8	-0.8	16.8	5.7	.
CCSc1nnc(NC(=O)c2cnccn2)s1	2.8	.	-1.1	.	4.7	.
COc1ccc(CN(C)C2c3ccccc3-c3ccccc32)cc1	2.5	-1.8	-4.2	9.5	13.1	.
COC(=O)[C@@]12C[C@@H](CC(=O)NCC3CCCCC3)C(=O)N(Cc3cccc4ccccc34)C1=CCC(C)(C)C2	.	.	.	12.9	.	.
Cc1ccc(C)c(NC(=S)N(Cc2ccc(Cl)cc2)Cc2ccc(C(=O)O)cc2)c1	8.4	-3.2	-3.2	-9.5	-1.7	.
C1=C(CCNCC2CC2)CCCC1	-9.6	2.2	0.3	0.0	41.4*	31.7
Cc1nn(-c2nc3ccccc3[nH]2)c(=O)c2ccccc12	3.2	6.6	.	1.9	.	.
NC(c1csc(Nc2ncccn2)n1)c1ccccc1Cl (stereo unspecified)	.	9.1	.	1.0	.	.
